The nature of data set [1]: Half life in pH 1.2 phosphate buffer at 5 uM by HPLC method. It counts as physicochemical. The procedure, abridged: (§1)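 Compound dissolved at 5 µM in phosphate buffer (pH 1.2, 6.8 or 7.4), held at 37 °C for 24 h. Aliquots taken at intervals and analysed by HPLC. t1/2 = 0.693/k from linear regression of pseudo-first-order kinetics.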
The nature of data set [2]: Half life in pH 7.4 phosphate buffer at 5 uM by HPLC method. It counts as physicochemical. The procedure, abridged:
as §1

Data set [3] is described as follows: Half life in rat intestinal homogenates at 5 uM by HPLC method. It counts as ADME, tissue-based, Intestine. The procedure, abridged:
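Compound at 5 µM final in rat plasma, 20% rat hepatic homogenate or 20% rat intestinal homogenate at 37 °C for 24 h. Homogenates made by homogenizing 0.3 g saline-washed tissue in 1 mL saline, spun 13,000 rpm 4 °C 5 min. Sampled at intervals, analysed by HPLC. t1/2 = 0.693/k.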

For data set [4], the target named is T1, Organic cation/carnitine transporter 2 (Homo sapiens, UniProt O76082).
T1 sequence (O76082 whole entry): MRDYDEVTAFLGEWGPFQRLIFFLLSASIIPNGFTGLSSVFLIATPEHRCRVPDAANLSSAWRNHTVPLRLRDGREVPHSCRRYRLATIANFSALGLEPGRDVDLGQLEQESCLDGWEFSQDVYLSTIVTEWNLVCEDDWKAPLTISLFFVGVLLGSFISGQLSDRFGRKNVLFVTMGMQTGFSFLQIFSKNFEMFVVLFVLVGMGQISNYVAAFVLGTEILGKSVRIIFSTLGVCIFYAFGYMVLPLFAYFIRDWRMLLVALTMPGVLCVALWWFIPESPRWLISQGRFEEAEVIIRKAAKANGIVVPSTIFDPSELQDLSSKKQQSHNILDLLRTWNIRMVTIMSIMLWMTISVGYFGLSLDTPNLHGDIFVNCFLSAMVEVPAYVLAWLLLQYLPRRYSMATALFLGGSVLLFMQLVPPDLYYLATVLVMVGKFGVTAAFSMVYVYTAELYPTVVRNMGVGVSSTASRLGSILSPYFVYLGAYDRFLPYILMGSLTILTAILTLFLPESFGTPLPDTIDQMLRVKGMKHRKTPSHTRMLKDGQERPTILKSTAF
In words: Ratio of drug transport assessed as OCTN2 transporter mediated drug uptake in human Caco2 cells at 1 to 800 uM in presence of Na+ to drug transport assessed as OCTN2 transporter mediated drug uptake in human Caco2 cells at 1 to 800 uM in presence of N-methyl-D-glucamine. It counts as ADME, cell-based. Conditions: caco-2, 800 µM; call rule not given here.

In data set [5] the target is T1, Organic cation/carnitine transporter 2. Briefly: Ratio of drug transport assessed as OCTN2 transporter mediated drug uptake in human Caco2 cells at 100 uM in absence of L-carnitine to drug transport assessed as OCTN2 transporter mediated drug uptake in human Caco2 cells at 100 uM in presence of L-carnitine. In kind it is ADME, cell-based. As to conditions: caco-2, 100 µM. (Caco-2 cells form a polarised layer with tight junctions and transporters.)

Data set [6] has the same target. Briefly: Ratio of drug transport assessed as OCTN2 transporter mediated cell permeability in human Caco2 cells at 25 uM in absence of L-carnitine to drug transport assessed as OCTN2 transporter mediated cell permeability in human Caco2 cells at 25 uM in presence of L-carnitine. Conditions: caco-2, 25 µM. In kind it is ADME, cell-based. An outline of the steps:
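Caco-2 cells seeded at 1.0×10^5 cells/well on 0.4 µm polycarbonate inserts, cultured 21 days in MEM; monolayers with TEER over 250 Ω·cm² used. Compound at 25 µM final in HBSS, added apically, with or without 100 µM L-carnitine, 37 °C. Basolateral samples taken at 15, 30, 45, 60, 90, 120 min. Analysed by UPLC-MS/MS to give Papp. Triplicate runs.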

Another data set has as its system Spleen. Briefly: Drug uptake in mouse spleen at 102 mg/kg, po administered as single dose at 0.5 hrs post dose. It counts as ADME, organism-based. Conditions: in vivo. The procedure, abridged:
(§2)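 Mice, three per time point, single oral dose of 102 mg/kg (equivalent to 50 mg/kg gemcitabine). Heart, liver, spleen, lung, kidney and brain collected at 0.16, 0.5 and 2 h, rinsed in saline. 0.3 g tissue homogenized 1 min in 1 mL saline, spun 13,000 rpm 4 °C 5 min. Gemcitabine measured in supernatant.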

Another data set deals with Lung. In words: Drug uptake in mouse lung at 102 mg/kg, po administered as single dose at 2 hrs post dose. It counts as ADME, organism-based. Conditions: in vivo. The procedure, abridged:
as §2

In data set [7] the test system is Mus musculus. In words: Toxicity in Kunming mouse assessed as […] degeneration in hepatocytes at 102 mg/kg, po administered once daily for 14 days by hematoxylin/eosin staining based optical microscopic analysis. In kind it is organism-based. Conditions: in vivo, 336 h. The procedure, abridged: (§3)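 Kunming mice, four per group, dosed orally once daily for 14 days with 102 mg/kg or saline control; body weight recorded every other day. Heart, liver, spleen, lung and kidney fixed in 10% buffered formalin, paraffin-embedded, sectioned, stained with hematoxylin and eosin, and examined by optical microscopy.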

Data set [8] has as its system Mus musculus. Briefly: Toxicity in Kunming mouse assessed as […] degeneration in spleen at 102 mg/kg, po administered once daily for 14 days by hematoxylin/eosin staining based optical microscopic analysis. It counts as organism-based. As to conditions: in vivo, 336 h. The procedure, abridged: as §3
In data set [9] the test system is Mus musculus. In words: Toxicity in Kunming mouse assessed as […] degeneration in lung at 102 mg/kg, po administered once daily for 14 days by hematoxylin/eosin staining based optical microscopic analysis. It counts as organism-based. Conditions: in vivo, 336 h. The procedure, abridged:
as §3

Data set [10] has as its system Mus musculus. Briefly: Toxicity in Kunming mouse assessed as inflammatory infiltrates in cardiac muscle at 102 mg/kg, po administered once daily for 14 days by hematoxylin/eosin staining based optical microscopic analysis. In kind it is organism-based. Conditions: in vivo, 336 h. The procedure, abridged: as §3
Data set [11] deals with Mus musculus. Briefly: Toxicity in Kunming mouse assessed as inflammatory infiltrates in hepatocytes at 102 mg/kg, po administered once daily for 14 days by hematoxylin/eosin staining based optical microscopic analysis. In kind it is organism-based. Conditions: in vivo, 336 h. An outline of the steps: as §3
Data set [12] has as its system Mus musculus. Briefly: Toxicity in Kunming mouse assessed as inflammatory infiltrates in spleen at 102 mg/kg, po administered once daily for 14 days by hematoxylin/eosin staining based optical microscopic analysis. It counts as organism-based. As to conditions: in vivo, 336 h. An outline of the steps:
(§4)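 Kunming mice, four per group, dosed orally once daily for 14 days with test article or physiological saline control, body weight recorded every other day. After sacrifice, heart, liver, spleen, lung and kidney were fixed at once in 10% buffered formalin, paraffin-embedded, sectioned, H&E stained and examined by optical microscopy for hydropic degeneration, inflammatory infiltrates and fibrosis.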

The subject of data set [13] is Mus musculus. In words: Toxicity in Kunming mouse assessed as inflammatory infiltrates in lung at 102 mg/kg, po administered once daily for 14 days by hematoxylin/eosin staining based optical microscopic analysis. Conditions: in vivo, 336 h. It counts as organism-based. An outline of the steps: as §4
In data set [14] the test system is Mus musculus. In words: Toxicity in Kunming mouse assessed as inflammatory infiltrates in kidney at 102 mg/kg, po administered once daily for 14 days by hematoxylin/eosin staining based optical microscopic analysis. In kind it is organism-based. As to conditions: in vivo, 336 h. The procedure, abridged: as §3
For data set [15], the system named is Mus musculus. Briefly: Toxicity in Kunming mouse assessed as fibrosis in cardiac muscle at 102 mg/kg, po administered once daily for 14 days by hematoxylin/eosin staining based optical microscopic analysis. Conditions: in vivo, 336 h. It counts as organism-based. An outline of the steps: as §3
Data set [16] relates to Mus musculus. Briefly: Toxicity in Kunming mouse assessed as fibrosis in hepatocytes at 102 mg/kg, po administered once daily for 14 days by hematoxylin/eosin staining based optical microscopic analysis. In kind it is organism-based. Conditions: in vivo, 336 h. The procedure, abridged:
as §3

As for `C[N+](C)(C)CC(CC(=O)[O-])OC(=O)CCCCC(=O)Nc1ccn([C@@H]2O[C@H](CO)[C@@H](O)C2(F)F)c(=O)n1` (stereo partly drawn), the results for the half-life at 5 µM in data set [1], in [2] and in data set [3] were 4.4 h, 45.8 h and 78.7 h, respectively. The figures for the Ratio in [4], in data set [5] and in data set [6] were 2 to 10, 2.2 to 3.7 and 1.6 to 3.6, respectively. Moreover, the Drug uptake entry in the data set with Spleen is on record as “Active”; in the data set with Lung, “Not Active”. The Activity entry in the data set with Mus musculus [7], in the data set on Mus musculus [8], in the data set on Mus musculus [9], with Mus musculus [10], with Mus musculus [11] and in the data set with Mus musculus [12] was “Non-Toxic” in each case. In addition, the Activity result in the data set with Mus musculus [13], in the data set on Mus musculus [14], in the data set on Mus musculus [15] and in the data set with Mus musculus [16] was “Non-Toxic” each time.

For the origin of these results see ChEMBL document CHEMBL4049387, “Combination of l-Carnitine with Lipophilic Linkage-Donating Gemcitabine Derivatives as Intestinal Novel Organic Cation Transporter 2-Targeting Oral Prodrugs” (J Med Chem, 2017).
